# The list is not random: actives were taken first. Their share in the collection is about 3.5%.
# RGS4 act: RGS4 potentiators or activators, primary screen, cell-based, HEK293 M3R inducible RGS4, calcium flux | carbachol calcium flux Fluo4; active compounds read low | B-score at 10 µM | 310,000 compounds, 0.92% hits | AID 463111, 2010;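 active means B-score of the integrated calcium signal more than 4 SD below the library mean, with starting fluorescence not abnormally high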;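 further: negative B-score means reduced calcium response which marks RGS4 activation or potentiation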
#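 Detection: kinetic calcium fluorescence imaging with Fluo4-AM dye, 2 µM / Material: HEK293 cells with stable M3R and inducible RGS4 / Schedule: recording 10 s baseline at 1 Hz, 100 s post-agonist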
# RGS4 block: RGS4 inhibitors, primary screen, cell-based, HEK293 M3R inducible RGS4, calcium flux. Fluo-4 calcium flux; active compounds read high; triggered by carbachol at its EC20. B-score at 10 µM. 310,000 compounds, 0.45% hits. AID 463165, 2010;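 active means B-score, a plate-corrected calcium signal, over three deviations above library mean, with baseline fluorescence within five deviations of library mean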;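 further: RGS4 expression induced by doxycycline in cells with stable M3 receptor; B-score is computed from the integrated fluorescence ratio over baseline after carbachol; higher B-score means a larger calcium signal and so more RGS4 inhibition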
# Target sequence (P49798 whole entry, looked up): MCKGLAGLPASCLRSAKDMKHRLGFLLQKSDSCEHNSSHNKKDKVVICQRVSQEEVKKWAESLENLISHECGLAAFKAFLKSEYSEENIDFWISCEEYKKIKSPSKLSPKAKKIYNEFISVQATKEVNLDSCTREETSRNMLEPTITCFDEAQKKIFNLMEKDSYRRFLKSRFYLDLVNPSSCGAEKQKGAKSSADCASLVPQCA
# MrgX1 PAM: positive allosteric modulators of MrgX1, primary screen, HEK293 cells, Fluo-4 calcium flux; 310,000 compounds, 0.63% hits; FDSS; active compounds read high; B-score at 10 µM;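 active means plate-corrected calcium response at least 3 library SD above typical, normal starting fluorescence, not activating the receptor alone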;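 further: compound read alongside a low EC10 to EC30 dose of BAM8-22 agonist; peak minus trough fluorescence over baseline measured at the second addition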
# Target sequence (Q96LB2 whole entry, looked up): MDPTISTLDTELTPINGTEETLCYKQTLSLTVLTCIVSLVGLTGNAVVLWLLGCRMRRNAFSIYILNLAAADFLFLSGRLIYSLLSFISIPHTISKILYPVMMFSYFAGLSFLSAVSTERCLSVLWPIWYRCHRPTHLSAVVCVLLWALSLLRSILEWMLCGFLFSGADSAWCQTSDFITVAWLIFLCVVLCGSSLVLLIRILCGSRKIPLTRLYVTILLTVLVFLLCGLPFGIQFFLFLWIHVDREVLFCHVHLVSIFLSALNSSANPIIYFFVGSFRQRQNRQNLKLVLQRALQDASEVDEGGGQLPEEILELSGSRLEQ
# MrgX1 ag: agonists of human MrgX1 receptor, primary screen, HEK293 cells, Fluo-4 calcium flux. Mas-related G-protein coupled receptor member X1 (Homo sapiens), Q96LB2. Fluo-4 calcium fluorescence, agonist mode; active compounds read high. B-score at 10 µM. 310,000 compounds, 0.44% hits. AID 588627, 2011;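 active means calcium response B-score plate-corrected fluorescence ratio at least 3 library SD, with starting fluorescence B-score inside 5 SD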
#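 System – MrgX1-expressing HEK293 cells · Incubation – cells plated overnight, dye loaded 0.5 h 37 °C, 0.5 h room temperature · Technique – kinetic Fluo-4 NW fluorescence of intracellular calcium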
# MrgX1 antag: antagonists of human MrgX1 receptor, primary screen, HEK293 cells, Fluo-4 calcium flux. BAM8-22 antagonism; active compounds read low. B-score at 10 µM. 310,000 compounds, 1.3% hits. AID 588676, 2011;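 active means calcium-response B-score plate-corrected more than 3 library SD below zero, starting fluorescence within 5 deviations, no agonist response on first addition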;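 further: peak minus trough fluorescence over baseline after final BAM8-22 challenge near maximal dose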
# Numbers stand for hits; 0 = inactive; - = no result given.
SMILES,RGS4 act,RGS4 block,MrgX1 PAM,MrgX1 ag,MrgX1 antag
CC(C)Oc1ccc(-c2nn(-c3ccccc3)cc2/C=c2\sc3ncnn3c2=O)cc1,-,-,0,47,0
O=C(Nc1cccc(-c2cn3c(n2)SCC3)c1)c1ccc2ccccc2n1,0,0,0,0,0
C=CS(=O)(=O)c1sc(Cl)c(N2CCOCC2)c1[N+](=O)[O-],-11,0,-,-,-
CC1=NN(c2ccc([N+](=O)[O-])cc2)C(c2ccccc2)C1 (stereo unspecified),0,0,0,0,0
CC(C)NC(=O)CN(C(=O)CCC(=O)Nc1nccs1)c1ccc2c(c1)OCO2,0,0,0,0,0
O=[N+]([O-])c1ccccc1COc1ccc(Cl)c2cccnc12,0,0,0,0,0
COc1cccc(-c2nnc(SCC(=O)NCc3ccc4c(c3)OCO4)n2Cc2ccco2)c1,0,0,0,0,0
O=S1(=O)N=C(N2CCc3ccccc3C2)c2ccccc21,-7.41,0,0,0,0
NC(=S)N/N=C\c1ccccc1OCc1ccccc1,0,0,0,0,-8.74
O=C(NN1C(=O)/C(=C\c2cccnc2)SC1=S)C(c1ccccc1)c1ccccc1,-7.34,0,0,0,0
O=C(NCCN1CCCCC1)c1cc(Cl)ccc1Cl,0,0,0,0,0
CC(c1ccccc1)N(CCC(c1ccccc1)C1CCOC(C)(C)C1)C(=O)c1ccco1 (stereo unspecified),0,0,0,0,0
O=C(C1=COCCO1)N1CCN(S(=O)(=O)c2cccc(Cl)c2Cl)CC1,0,0,0,0,-5.65
O=[N+]([O-])c1ccc(N/N=C\c2cccn2-c2ccccc2)nc1,0,0,8,0,0
Cc1cc(C(=O)NNS(=O)(=O)c2ccc(C(C)(C)C)cc2)nn1C(C)(C)C,0,0,9.82,0,0
CC(=O)N1CCCc2cc(S(=O)(=O)N3CCCC(C)C3)ccc21 (stereo unspecified),0,0,0,0,0
O=C(CCCOc1ccc(Br)cc1)Nc1ccc(S(=O)(=O)N2CCOCC2)cc1,0,0,0,0,0
CC1CCCN(C(=O)c2ccc3c(c2NCCO)C(=O)c2ccccc2C3=O)C1 (stereo unspecified),0,0,8,0,0
COC(=O)C1CCN(C(=O)COC(=O)CSc2ccc(C(N)=O)cc2[N+](=O)[O-])CC1,0,0,0,0,-6.36
O=C(/C=C/c1ccc(Cl)cc1)c1cccnc1,0,0,0,0,0
CCCCCCCCCCCC(=O)c1c(O)cccc1O,-9.16,0,0,0,0
Cc1onc(-c2c(F)cccc2Cl)c1C(=O)N1C=CC(C(F)(F)F)=NCC1,0,0,0,0,0
CN1CCN(c2ccc(NC(=O)C(C)(c3ccccc3)c3ccccc3)cc2)CC1,0,0,0,0,0
Cc1ccc(-c2nc(N)s[n+]2-c2ccccc2)cc1,-9.85,0,0,0,0
O=S(=O)(NCCN1CCCC1)c1ccc(Br)cc1,0,0,0,0,0
SMILES,RGS4 act,RGS4 block,MrgX1 PAM,MrgX1 ag,MrgX1 antag
Cc1coc2c1c(C)cc1oc(=O)c(CC(=O)NCCCN3CCCC3=O)c(C)c12,0,0,0,0,0
CCCCCCSc1cc(-c2nc3cnccn3c2NCc2ccccc2)ccc1OC,-9.7,0,0,0,0
Cc1ccc(Cl)cc1N1CCN(C(=O)c2cc3c(=O)n(C)c4ccccc4c3n2C)CC1,-7.2,0,0,0,0
COc1ccc(C(=O)NCc2nnc(SCC(=O)NC3CCCCC3)o2)cc1,0,0,0,0,0
CCC(CC)C(=O)N1N=C(c2ccc(NS(C)(=O)=O)cc2)CC1c1ccc(C)cc1 (stereo unspecified),0,0,0,0,0
CCOC(=O)N1CCN(C(=O)c2cn(CC)c3cc(N4CCN(C)CC4)c(F)cc3c2=O)CC1,0,0,0,0,-7.6
O=C(O)c1ccc(N/N=C/C=C/c2ccc([N+](=O)[O-])o2)cc1,0,0,0,0,-4.55
O=[N+]([O-])c1cc(CN2CCCC2)ccc1Sc1ccc(Cl)cc1,0,0,0,0,0
CC(=O)N(C)c1ccc(NC(=O)Nc2ccc(C)cc2)cc1,0,0,0,0,0
COc1ccc2nc(NC(=O)C3=NN(c4ccccc4)C(=O)CC3)sc2c1,0,0,0,0,-5.6
COc1cccc(-c2nc(C(=O)NCC3CCCO3)cc3c2[nH]c2ccccc23)c1 (stereo unspecified),-7.2,0,0,0,0
O=C(CCN1C(=O)/C(=C\c2ccccc2)SC1=S)Nc1ccc(C(=O)O)cc1,0,0,14,0,0
Cc1ccc(-c2nc3ccccc3nc2-c2ccccc2)cc1,0,0,0,0,0
COc1ccccc1CC(=O)c1ccc(OCc2ccccc2)cc1,0,0,0,0,0
CN1CCN(CCC(=O)N2c3ccccc3Sc3ccc(C(F)(F)F)cc32)CC1,0,0,0,0,-8.21
Cc1ccc(C(=O)NCC(=O)N2CCC(Cc3ccccc3)CC2)cc1,0,0,0,0,0
COc1ccc2cc(C(C)C(=O)N3CCC(C)CC3)ccc2c1 (stereo unspecified),0,0,0,0,0
CN(C)CC/C=C1/c2ccc(F)cc2Sc2ccc(Cl)cc21,-7.8,0,0,0,0
CCCOc1cccc(-c2cc(C(=O)N/N=C/c3ccccn3)c3ccccc3n2)c1,-9.12,0,0,0,0
COc1ccc(CCN(C(=O)c2cccc(F)c2)C2CC(=O)N(c3ccccc3)C2=O)cc1 (stereo unspecified),0,0,0,0,0
CCCn1c(SCC(=O)N2N=C3/C(=C/c4ccc(OC)cc4)CCCC3C2c2ccc(OC)cc2)n[nH]c1=O (stereo unspecified),0,0,0,0,-5.1
COc1ccc2c(c1)Cc1sc(NC(C)=O)nc1-2,0,0,0,0,0
Cc1cccc(NC(=S)NNC(=O)COc2ccc(Cl)cc2Cl)c1,0,0,10,0,0
CC(=O)Nc1nc(C)c(-c2csc(Nc3cccc(C(C)=O)c3)n2)s1,-7.5,0,0,0,0
CCCCc1cc(=O)oc2cc(O)cc(O)c12,0,0,0,33,0
CC1(C)CCCN(C(=O)c2ccc3c(c2NCCO)C(=O)c2ccccc2C3=O)C1,0,0,15,0,0
CCOC(=O)C1CCN(C(=O)Nc2ccc3nc(-c4ccco4)c(-c4ccco4)nc3c2)CC1,0,0,0,0,-4.99
COc1ccc(C2SCCN2C(=S)Nc2cccc(C(F)(F)F)c2)cc1 (stereo unspecified),0,0,0,0,-5.28
O=C(NCc1nnc(SCC(=O)N2CCCC2)o1)c1ccccc1,0,0,0,0,0
